Laboratory results published in ChEMBL document CHEMBL1158535, “Thiazole, oxadiazole, and carboxamide derivatives of artemisinin are highly selective and potent inhibitors of Toxoplasma gondii” (J Med Chem, 2010).
The source made the active and inactive calls. The calls are words filed in the database; no cut-off is given here.

Key:
Toxoplasma gondii [1] = experiment: Antiparasitic activity against Toxoplasma gondii 2F infected in HFF cells assessed as beta galactosidase activity after 5 days; type: functional, organism-based; conditions: 120 h
In short: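 HFF monolayers infected with β-galactosidase-expressing T. gondii 2F tachyzoites; compounds from final 320 μM serially diluted 0.5 log10, drug-free parasite control. After 4 days at 37°C/5% CO2, CPRG substrate added and incubated 1 more day. Absorbance 570-650 nm relative to parasite control. IC50 calculated; at least three independent experiments.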

[2] = Therapeutic index, ratio of TD50 for HFF cells to IC50 for Toxoplasma gondii F2; type: cell-based; conditions: human, read-out: TI
[3] = Cytotoxicity against HFF after 5 days by CellTiter 96 Aqueous One Solution assay; conditions: human, HFF cells; read-out: TD50
Toxoplasma gondii [4] = experiment: Antiparasitic activity against Toxoplasma gondii 2F infected in HFF cells assessed as inhibition of parasite replication at 1 uM; type: functional, organism-based
In short: (§1)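 HFF monolayers inoculated with tachyzoites, 2 h at 37°C/5% CO2, then compound (1, 5 or 10 μM) or DMSO added. Replication 24-26 h, then fixed, permeabilized, immunolabeled anti-p30 with DAPI. Parasites per vacuole (1, 2, 4, 8+) counted by eye in 10 random fields; reported as modal number/doublings.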

Toxoplasma gondii [5] = experiment: Antiparasitic activity against Toxoplasma gondii 2F infected in HFF cells assessed as inhibition of parasite replication at 10 uM; type: functional, organism-based; in short: as §1
Toxoplasma gondii [6] = experiment: Antiparasitic activity against Toxoplasma gondii 2F infected in HFF cells assessed as inhibition of parasite replication at 5 uM; type: functional, organism-based; in short: as §1

`CNC(=O)C1=C(C)[C@@H]2CC[C@@H](C)[C@@H]3CC[C@@]4(C)OO[C@@]23[C@H](O1)O4` showed an IC50 (Toxoplasma gondii [1]) of 15 µM, a selectivity ratio [2] of 37 and a CC50 at 120 h [3] of at least 320 µM.

Work on `CC1=C(C(=O)NCc2cc(Br)cc(Br)c2)O[C@@H]2O[C@@]3(C)CC[C@H]4[C@H](C)CC[C@@H]1[C@@]24OO3` yielded an IC50 (Toxoplasma gondii [1]) of 0.81 µM, a selectivity ratio [2] of 694 and a CC50 at 120 h [3] of at least 320 µM.

Molecule `COc1ccc(-c2csc(C3=C(C)[C@@H]4CC[C@@H](C)[C@@H]5CC[C@@]6(C)OO[C@@]45[C@H](O3)O6)n2)cc1` has an IC50 (Toxoplasma gondii [1]) of 0.75 µM, a selectivity ratio [2] of 25 and a CC50 at 120 h [3] of 19 µM.

In the case of `C[C@@H]1CC[C@H]2[C@@H](C)C(=O)O[C@@H]3O[C@@]4(C)CC[C@@H]1[C@]32OO4` [ARTEMISININ], the IC50 (Toxoplasma gondii [1]) is reported as 0.64 µM, the selectivity ratio [2] is reported as 879 and the CC50 at 120 h [3] is reported as at least 320 µM.

In the case of `CC1=C(c2nc(-c3ccccc3)cs2)O[C@@H]2O[C@@]3(C)CC[C@H]4[C@H](C)CC[C@@H]1[C@@]24OO3`, the Activity (Toxoplasma gondii [4]) is reported as “Active”, the Activity (Toxoplasma gondii [5]) is reported as “Active” and the IC50 (Toxoplasma gondii [1]) is reported as 0.34 µM. For the same molecule, the selectivity ratio [2] was 1650, the Activity (Toxoplasma gondii [6]) was “Active” and the CC50 at 120 h [3] was at least 320 µM.

With `CC1=C(c2nc(C(C)(C)C)cs2)O[C@@H]2O[C@@]3(C)CC[C@H]4[C@H](C)CC[C@@H]1[C@@]24OO3` the Activity (Toxoplasma gondii [4]) was “Active”, the Activity (Toxoplasma gondii [5]) was “Active” and the IC50 (Toxoplasma gondii [1]) was 0.25 µM. For the same molecule, the selectivity ratio [2] was 2250, the Activity (Toxoplasma gondii [6]) was “Active” and the CC50 at 120 h [3] was at least 320 µM.

`CCNC(=O)C1=C(C)[C@@H]2CC[C@@H](C)[C@@H]3CC[C@@]4(C)OO[C@@]23[C@H](O1)O4` showed an IC50 (Toxoplasma gondii [1]) of 6.8 µM, a selectivity ratio [2] of 38 and a CC50 at 120 h [3] of 259 µM.

With `CC1=C(C(=O)NCc2ccc(C)cc2)O[C@@H]2O[C@@]3(C)CC[C@H]4[C@H](C)CC[C@@H]1[C@@]24OO3` the IC50 (Toxoplasma gondii [1]) was 0.51 µM, the selectivity ratio [2] was 331 and the CC50 at 120 h [3] was 169 µM.

In the case of `CC1=C(c2nccs2)O[C@@H]2O[C@@]3(C)CC[C@H]4[C@H](C)CC[C@@H]1[C@@]24OO3`, the IC50 (Toxoplasma gondii [1]) is reported as 1.1 µM, the selectivity ratio [2] is reported as 511 and the CC50 at 120 h [3] is reported as at least 320 µM.

Work on `CC1=C(c2nc(-c3ccc(S(C)(=O)=O)cc3)cs2)O[C@@H]2O[C@@]3(C)CC[C@H]4[C@H](C)CC[C@@H]1[C@@]24OO3` yielded an IC50 (Toxoplasma gondii [1]) of 0.42 µM, a selectivity ratio [2] of 1340 and a CC50 at 120 h [3] of at least 320 µM.

With `CC1=C(c2ncc(C)s2)O[C@@H]2O[C@@]3(C)CC[C@H]4[C@H](C)CC[C@@H]1[C@@]24OO3` the Activity (Toxoplasma gondii [4]) was “Active”, the Activity (Toxoplasma gondii [5]) was “Active” and the IC50 (Toxoplasma gondii [1]) was 0.37 µM. For the same molecule, the selectivity ratio [2] was 1520, the Activity (Toxoplasma gondii [6]) was “Active” and the CC50 at 120 h [3] was at least 320 µM.

With `CC1=C(c2nc(C)c(C)s2)O[C@@H]2O[C@@]3(C)CC[C@H]4[C@H](C)CC[C@@H]1[C@@]24OO3` the Activity (Toxoplasma gondii [4]) was “Active”, the Activity (Toxoplasma gondii [5]) was “Active” and the IC50 (Toxoplasma gondii [1]) was 0.16 µM. The selectivity ratio [2] was 240, the Activity (Toxoplasma gondii [6]) was “Active” and the CC50 at 120 h [3] was 38 µM.

In the case of `CCN(CC)C(=O)C1=C(C)[C@@H]2CC[C@@H](C)[C@@H]3CC[C@@]4(C)OO[C@@]23[C@H](O1)O4`, the IC50 (Toxoplasma gondii [1]) is reported as 11 µM, the selectivity ratio [2] is reported as 2.1 and the CC50 at 120 h [3] is reported as 23 µM.

Work on `CC1=C(c2nc(C)no2)O[C@@H]2O[C@@]3(C)CC[C@H]4[C@H](C)CC[C@@H]1[C@@]24OO3` yielded an IC50 (Toxoplasma gondii [1]) of 0.84 µM, a selectivity ratio [2] of 669 and a CC50 at 120 h [3] of at least 320 µM.

`CCc1csc(C2=C(C)[C@@H]3CC[C@@H](C)[C@@H]4CC[C@@]5(C)OO[C@@]34[C@H](O2)O5)n1` showed an IC50 (Toxoplasma gondii [1]) of 0.4 µM, a selectivity ratio [2] of 1410 and a CC50 at 120 h [3] of at least 320 µM.

For `CC1=C(c2nc(-c3ccccc3)no2)O[C@@H]2O[C@@]3(C)CC[C@H]4[C@H](C)CC[C@@H]1[C@@]24OO3`, the Activity (Toxoplasma gondii [4]) was “Active”, the Activity (Toxoplasma gondii [5]) was “Active” and the IC50 (Toxoplasma gondii [1]) was 0.44 µM. The selectivity ratio [2] was 320, the Activity (Toxoplasma gondii [6]) was “Active” and the CC50 at 120 h [3] was 141 µM.

`CC1=C(C(=O)NCc2ccc(C(F)(F)F)cc2)O[C@@H]2O[C@@]3(C)CC[C@H]4[C@H](C)CC[C@@H]1[C@@]24OO3` gave an IC50 (Toxoplasma gondii [1]) of 0.34 µM, a selectivity ratio [2] of 1650 and a CC50 at 120 h [3] of at least 320 µM.

`CC1=C(C(=O)NCc2ccc(F)cc2)O[C@@H]2O[C@@]3(C)CC[C@H]4[C@H](C)CC[C@@H]1[C@@]24OO3` gave an IC50 (Toxoplasma gondii [1]) of 0.47 µM, a selectivity ratio [2] of 153 and a CC50 at 120 h [3] of 72 µM.

For `CC1=C(C(=O)NCc2ccccc2)O[C@@H]2O[C@@]3(C)CC[C@H]4[C@H](C)CC[C@@H]1[C@@]24OO3`, the IC50 (Toxoplasma gondii [1]) was 0.67 µM, the selectivity ratio [2] was 839 and the CC50 at 120 h [3] was at least 320 µM.

With `CC1=C(c2nc(C)cs2)O[C@@H]2O[C@@]3(C)CC[C@H]4[C@H](C)CC[C@@H]1[C@@]24OO3` the Activity (Toxoplasma gondii [4]) was “Active”, the Activity (Toxoplasma gondii [5]) was “Active” and the IC50 (Toxoplasma gondii [1]) was 0.4 µM. The selectivity ratio [2] was 1410, the Activity (Toxoplasma gondii [6]) was “Active” and the CC50 at 120 h [3] was at least 320 µM.

Work on `CC1=C(c2nc(C3CCCCC3)cs2)O[C@@H]2O[C@@]3(C)CC[C@H]4[C@H](C)CC[C@@H]1[C@@]24OO3` yielded an IC50 (Toxoplasma gondii [1]) of 0.59 µM, a selectivity ratio [2] of 3 and a CC50 at 120 h [3] of 1.8 µM.

`CC1=C(c2nc(-c3ccc(C)cc3)cs2)O[C@@H]2O[C@@]3(C)CC[C@H]4[C@H](C)CC[C@@H]1[C@@]24OO3` gave an IC50 (Toxoplasma gondii [1]) of 0.35 µM, a selectivity ratio [2] of 1610 and a CC50 at 120 h [3] of at least 320 µM.

Work on `CSc1ccc(-c2csc(C3=C(C)[C@@H]4CC[C@@H](C)[C@@H]5CC[C@@]6(C)OO[C@@]45[C@H](O3)O6)n2)cc1` yielded an IC50 (Toxoplasma gondii [1]) of 0.4 µM, a selectivity ratio [2] of 1410 and a CC50 at 120 h [3] of at least 320 µM.

For `CO[C@H]1O[C@@H]2O[C@@]3(C)CC[C@H]4[C@H](C)CC[C@@H]([C@H]1C)[C@@]24OO3` [ARTEMETHER], the IC50 (Toxoplasma gondii [1]) was 0.31 µM, the selectivity ratio [2] was 1810 and the CC50 at 120 h [3] was at least 320 µM.

`COc1cc(Cc2cnc(N)nc2N)cc(OC)c1OC` [TRIMETHOPRIM] gave an IC50 (Toxoplasma gondii [1]) of 46 µM, a selectivity ratio [2] of 12 and a CC50 at 120 h [3] of at least 320 µM.

In the case of `CC1=C(C(=O)NCc2ccc(F)c(F)c2)O[C@@H]2O[C@@]3(C)CC[C@H]4[C@H](C)CC[C@@H]1[C@@]24OO3`, the IC50 (Toxoplasma gondii [1]) is reported as 0.47 µM, the selectivity ratio [2] is reported as 166 and the CC50 at 120 h [3] is reported as 78 µM.

Work on `CC1=C(C(=O)NCc2cc(F)cc(F)c2)O[C@@H]2O[C@@]3(C)CC[C@H]4[C@H](C)CC[C@@H]1[C@@]24OO3` yielded an IC50 (Toxoplasma gondii [1]) of 0.36 µM, a selectivity ratio [2] of 1560 and a CC50 at 120 h [3] of at least 320 µM.
